Laboratory results from ChEMBL document CHEMBL1765010, “Reversible competitive α-ketoheterocycle inhibitors of fatty acid amide hydrolase containing additional conformational constraints in the acyl side chain: orally active, long-acting analgesics” (J Med Chem, 2011).
Active and inactive are the calls of the source.

Legend:
[1] = molecular target: T1, Fatty-acid amide hydrolase 1 (Homo sapiens) (UniProt O00519); test: Competitive inhibition of full-length human FAAH expressed in COS-7 cells by Lineweaver-Burk analysis; type: cell-based
T1 sequence (whole entry): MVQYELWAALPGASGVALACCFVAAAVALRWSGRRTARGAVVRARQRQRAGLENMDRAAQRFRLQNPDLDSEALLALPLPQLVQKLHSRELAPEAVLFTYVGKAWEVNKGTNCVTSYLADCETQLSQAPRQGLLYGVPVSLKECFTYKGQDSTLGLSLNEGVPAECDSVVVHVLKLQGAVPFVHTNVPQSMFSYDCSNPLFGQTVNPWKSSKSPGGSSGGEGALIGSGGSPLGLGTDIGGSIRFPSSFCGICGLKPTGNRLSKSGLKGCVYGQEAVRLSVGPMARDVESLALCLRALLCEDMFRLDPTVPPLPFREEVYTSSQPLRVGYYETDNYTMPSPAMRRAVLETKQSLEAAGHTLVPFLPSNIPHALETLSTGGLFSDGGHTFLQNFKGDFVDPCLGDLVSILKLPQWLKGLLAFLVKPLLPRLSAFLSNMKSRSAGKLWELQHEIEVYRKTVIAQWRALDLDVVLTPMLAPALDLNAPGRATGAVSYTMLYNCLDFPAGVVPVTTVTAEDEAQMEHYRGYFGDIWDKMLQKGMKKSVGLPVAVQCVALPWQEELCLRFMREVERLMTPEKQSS
Outline: (§1)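 Solubilized membrane lysate of COS-7 cells transiently transfected with full-length human FAAH cDNA. Aliquots quenched in 0.1 N HCl at three times; oleamide/oleic acid extracted into EtOAc and separated by TLC. Initial rates (≤10–20% conversion) analysed by Lineweaver–Burk plot.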

[2] = molecular target: T1, Fatty-acid amide hydrolase 1 (Homo sapiens); test: Reversible inhibition of full-length human FAAH expressed in COS-7 cells by Lineweaver-Burk analysis; type: cell-based; outline: as §1
[3] = molecular target: T2, Fatty-acid amide hydrolase 1 (Rattus norvegicus, UniProt P97612); test: Inhibition of rat recombinant FAAH expressed in Escherichia coli assessed as [14C]-labeled oleamide to oleic acid conversion
T2 sequence (P97612 whole entry): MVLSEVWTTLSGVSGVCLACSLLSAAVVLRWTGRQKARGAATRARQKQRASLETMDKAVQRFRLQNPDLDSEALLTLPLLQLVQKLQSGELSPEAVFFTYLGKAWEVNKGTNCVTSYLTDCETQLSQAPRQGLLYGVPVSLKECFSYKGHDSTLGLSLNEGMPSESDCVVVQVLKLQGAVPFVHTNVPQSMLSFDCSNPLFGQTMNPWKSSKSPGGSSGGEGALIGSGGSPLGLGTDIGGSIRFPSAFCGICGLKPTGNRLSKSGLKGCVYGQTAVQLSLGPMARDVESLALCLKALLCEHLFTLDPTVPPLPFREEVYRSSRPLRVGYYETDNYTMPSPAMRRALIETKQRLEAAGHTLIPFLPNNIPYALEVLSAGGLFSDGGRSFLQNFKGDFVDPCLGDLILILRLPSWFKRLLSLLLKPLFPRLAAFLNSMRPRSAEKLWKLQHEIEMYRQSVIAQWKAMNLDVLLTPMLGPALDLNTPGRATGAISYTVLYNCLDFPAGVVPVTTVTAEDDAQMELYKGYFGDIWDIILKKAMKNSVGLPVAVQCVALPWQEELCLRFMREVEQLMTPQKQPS

[4] = tested on: Mus musculus; test: Inhibition of FAAH in C57Bl/6J mouse brain assessed as increase of anandamide level at 30 mg/kg, ip after 1 hr relative to control; type: functional; conditions: route intraperitoneal
Outline: (§2)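 Male C57Bl/6J mice (<6 months, 20–28 g) dosed i.p. at 30 mg/kg in 18:1:1 saline:ethanol:emulphor emulsion; brains taken 1 h later. One mouse in the initial screen, 3 per group in the follow-up. Brain homogenized in CHCl3:MeOH:Tris pH 8.0 with deuterated lipid standards; organic extract quantified by reverse-phase C18 LC-ESI-MS/MS against vehicle controls.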

[5] = tested on: Mus musculus; test: Inhibition of FAAH in C57Bl/6J mouse brain assessed as increase of N-palmitoyl ethanolamine level at 30 mg/kg, ip after 1 hr relative to control; type: functional; conditions: route intraperitoneal; outline: as §2
[6] = tested on: Mus musculus; test: Inhibition of FAAH in C57Bl/6J mouse brain assessed as increase of 2-arachidonoylglycerol level at 30 mg/kg, ip after 1 hr relative to control; type: functional; conditions: route intraperitoneal; outline: as §2
[7] = tested on: Mus musculus; test: Inhibition of FAAH in C57Bl/6J mouse brain assessed as increase of arachidonic acid level at 30 mg/kg, ip after 1 hr relative to control; type: functional; conditions: route intraperitoneal; outline: as §2
[8] = tested on: Mus musculus; test: Inhibition of FAAH in C57Bl/6J mouse liver assessed as increase of anandamide level at 30 mg/kg, ip after 1 hr relative to control; type: functional; conditions: route intraperitoneal
[9] = tested on: Mus musculus; test: Inhibition of FAAH in C57Bl/6J mouse liver assessed as increase of N-palmitoyl ethanolamine level at 30 mg/kg, ip after 1 hr relative to control; type: functional; conditions: route intraperitoneal
[10] = tested on: Mus musculus; test: Inhibition of FAAH in C57Bl/6J mouse liver assessed as increase of 2-arachidonoylglycerol level at 30 mg/kg, ip after 1 hr relative to control; type: functional; conditions: route intraperitoneal
[11] = tested on: Mus musculus; test: Inhibition of FAAH in C57Bl/6J mouse brain assessed as increase of anandamide level at 50 mg/kg, po after 1 hr relative to control; type: functional
Outline: (§3)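 Male C57Bl/6J mice (<6 months, 20–28 g) given compound orally as a PEG300 solution at 10, 25 or 50 mg/kg, with 3 mice per group in the 50 mg/kg p.o. comparison; brains collected 1 h post-dose. Lipids extracted in CHCl3:MeOH:Tris pH 8.0 with deuterated internal standards, then measured by C18 LC-ESI-MS/MS relative to vehicle-treated mice.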

[12] = tested on: Mus musculus; test: Inhibition of FAAH in C57Bl/6J mouse brain assessed as increase of N-palmitoyl ethanolamine level at 50 mg/kg, po after 1 hr relative to control; type: functional; outline: as §3
[13] = tested on: Mus musculus; test: Inhibition of FAAH in C57Bl/6J mouse brain assessed as increase of 2-arachidonoylglycerol level at 50 mg/kg, po after 1 hr relative to control; type: functional; outline: as §3
[14] = tested on: Mus musculus; test: Antinociceptive activity in CD1 mouse assessed as thermal-stimulus induced tail flick latency at 1.8 to 5.6 mg/kg, iv after 30 to 60 mins; type: functional, organism-based
Outline: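 Tail flick at 52 °C in mice, dosed i.v. Baseline responders within 5 s were kept and retested at several times after dosing. Cut-off 10 s, scored 100%. % antinociception = 100 × (test latency − control latency)/(10 − control latency).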

[15] = Half life in human liver microsomes; type: ADME, Microsome
[16] = Half life in rat liver microsomes; type: ADME, Microsome

half-life [15] [min]	SMILES	inhibition [1]	inhibition [2]	Ki [3] [nM]	fold change (FC) [4]	fold change (FC) [5]	fold change (FC) [6]	fold change (FC) [7]	fold change (FC) [8]	fold change (FC) [9]	fold change (FC) [10]	fold change (FC) [11]	fold change (FC) [12]	fold change (FC) [13]	Activity [14]	half-life [16] [min]
	O=C(O)c1cccc(-c2cnc(C(=O)[C@H]3CCc4cc(Oc5ccccc5)ccc4C3)o2)n1	Active	Active	25	1.5	2	1	0.7	5	2.1	1.1	3.5	3.7	1.4	Active	
12	O=C(c1ncc(-c2ccccn2)o1)C1CCc2cc(OCc3ccccc3)ccc2C1 (configuration not stated)															
	O=C(CCCCCCc1ccccc1)c1ncc(-c2ccccn2)o1				3.3	4.6			7	1.6	0.9	11				2
